Screen size: about 290,000 compounds; about 1,300 (0.45%) were called active.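 How the source made its calls: active means inhibition above the mean plus 3 SD of all compounds in the same screening run (cut at about 4.5% in these data); inactive means the rest.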 This excerpt belongs to a sample that is enriched for actives.

As usually defined, the inhibition is the relative decrease from the control value, in per cent.

In this assay the test system is metallo-beta-lactamase IMP-1 (Pseudomonas aeruginosa). Nature of the assay: inhibition of IMP-1 nitrocefin hydrolysis – biochemical, epi-absorbance readout, Pseudomonas aeruginosa enzyme, primary screen (AID 1556).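 Further: 0% = IMP-1 with DMSO and 100% = DMSO wells lacking enzyme.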 The note with it: purified IMP-1, nitrocefin hydrolysis, epi-absorbance fluorescence; at 5.6 µM; stronger effect = higher value. The method, boiled down:
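System – purified recombinant IMP-1 beta-lactamase · Input – IMP-1 dispensed at 0.2 nM · Timing – 15 min preincubation plus 25 min reaction at 25 °C · Signal – Epi-absorbance fluorescence, 480 nm excitation, 530 nm emission · Measure – percent IMP-1 inhibition derived from blank-referenced optical density · Controls – Enzyme-plus-DMSO low control, enzyme-free DMSO high control · Replication – singlicate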
Regarding `CCN1C(=O)C(=Cc2c(C)n(CC(=O)NCC3CCCO3)c3ccccc23)C(=O)N(CC)C1=S` (stereo not given), the inhibition is 20% (active).
The value for `CC1(C)C(c2ccccc2)=NC(c2cccnc2)=[N+]1[O-]` was -4.75% (inactive); that for `Cc1ccc(C)c(NC2=NCCCS2)c1` was -1.87% (inactive).
Take `COc1cc2nc(N3CCN(C(=O)[C@@H]4CCCO4)CC3)nc(N)c2cc1OC`: the inhibition is -4.21% (inactive).
As for `C[N+]12CN3CN(CN(C3)C1)C2`, the figure is 5.56% (active).
The value for `O=C(O)c1ccccc1NC(=O)C1C2CCC(O2)C1C(=O)O` (stereo not given) was -2.48% (inactive).
For `CCCCn1c(=O)c(C(=O)Nc2ccccc2Cl)c(O)c2ccccc21`, the inhibition was -1.42% (inactive).
In the case of `CCOC(=O)C1SC2(C(F)(F)C(F)F)CC1(O)c1c(c(OC)c3occc3c1OC)O2` (stereo not given), the inhibition is -3.5% (inactive).
As to `Cc1cccc(OP(=O)(Oc2cccc(C)c2)OC(c2ccccc2)C(F)(F)F)c1` (stereo not given), the inhibition was -4.97% (inactive).
As for `Clc1ccc2nc3c(c(-c4ccccc4)c2c1)CNCC3`, the figure is -2.18% (inactive).

Values taken from PubChem BioAssay AID1556 (The Scripps Research Institute Molecular Screening Center, 2009).
